Data published in the RNAGym collection of RNA variant scans (doi:10.1002/anie.201605470).

B1: Osa-1-4 twister ribozyme (parent)
chain: CCGCCUAACACUGCCAAUGCCGGUCCCAAGCCCGGAUAAAAGUGGAGGGGGCGG

Variants of: B1
Test: self-cleavage, relative activity (ratio to wild type); higher = more cleavage; co-transcriptional
In short: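 Relative activity is the fraction cleaved divided by that of the wild-type ribozyme. The library came from a DNA template for a 54-nucleotide Oryza sativa twister ribozyme, doped at the 48 positions downstream of the cleavage site with 97 % wild-type base and 1 % of each other base. After 2 h of in vitro transcription at 37 °C with co-transcriptional self-cleavage, the RNA was reverse-transcribed with a template-switching oligonucleotide, amplified by PCR and deep-sequenced, and reads with or without upstream sequence gave the cleavage status.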

Row | Variant | self-cleavage
1 | CCGCCUAACACUGACAAUGCCGGUCCCAAACCCGGAUAAAAGUGGAGGGGGCGG [C14A G30A] | 0.02
2 | CCGCCUAACACUGACAAUGCCGGUCCCAACCCCGGAUAAAAGUGGAGGGGGCGG [C14A G30C] | 0.03
3 | CCGCCUAACACUGACAAUGCCGGUCCCAAUCCCGGAUAAAAGUGGAGGGGGCGG [C14A G30U] | 0.62
4 | CCGCCUAACACUGACAAUGCCGGUCCCAAGCCAGGAUAAAAGUGGAGGGGGCGG [C14A C33A] | 0.03
5 | CCGCCUAACACUGACAAUGCCGGUCCCAAGCCUGGAUAAAAGUGGAGGGGGCGG [C14A C33U] | 0.06
6 | CCGCCUAACACUGACAAUGCCGGUCCCAAGCCGGGAUAAAAGUGGAGGGGGCGG [C14A C33G] | 0.01
7 | CCGCCUAACACUUCCAAAGCCGGUCCCAAGCCCGGAUAAAAGUGGAGGGGGCGG [G13U U18A] | 0.03
8 | CCGCCUAACACUUCCAAGGCCGGUCCCAAGCCCGGAUAAAAGUGGAGGGGGCGG [G13U U18G] | 0.05
9 | CCGCCUAACACUUCCAACGCCGGUCCCAAGCCCGGAUAAAAGUGGAGGGGGCGG [G13U U18C] | 0.03
10 | CCGCCUAACACUGACAAUGCCGGUCCCAAGCCCGGAUAAAAGUGGAGGGGGCGG [C14A] | 0.13
11 | CCGCCUAACACUGACAAUGCCGGUCCCAAGCCCGGAUAAAAGUGGAGGGGGUGG [C14A C52U] | 0.13
12 | CCGCCUAACACUGACAAUGCCGGUCCCAAGCCCGGAUAAAAGUGGAGGGGGAGG [C14A C52A] | 0.1
13 | CCGCCUAACACUGACAAUGCCGGUCCCAAGCCCGGAUAAAAGUGGAGGGGGGGG [C14A C52G] | 0.13
14 | CCGCCUAACACUGACAAUGCCGGUCGCAAGCCCGGAUAAAAGUGGAGGGGGCGG [C14A C26G] | 0.02
15 | CCGCCUAACACUGACAAUGCCGGUCACAAGCCCGGAUAAAAGUGGAGGGGGCGG [C14A C26A] | 0.05
16 | CCGCCUAACACUGACAAUGCCGGUCUCAAGCCCGGAUAAAAGUGGAGGGGGCGG [C14A C26U] | 0.05
17 | CCGCCUAACACUGACAAUGCCGGUCCCAAGCCCCGAUAAAAGUGGAGGGGGCGG [C14A G34C] | 0.05
18 | CCGCCUAACACUGACAAUGCCGGUCCCAAGCCCUGAUAAAAGUGGAGGGGGCGG [C14A G34U] | 0.05
19 | CCGCCUAACACUGACAAUGCCGGUCCCAAGCCCAGAUAAAAGUGGAGGGGGCGG [C14A G34A] | 0.07
20 | CCGCCUAACACUGACAAUGACGGUCCCAAGCCCGGAUAAAAGUGGAGGGGGCGG [C14A C20A] | 0.12
21 | CCGCCUAACACUGACAAUGGCGGUCCCAAGCCCGGAUAAAAGUGGAGGGGGCGG [C14A C20G] | 0.03
22 | CCGCCUAACACUGACAAUGUCGGUCCCAAGCCCGGAUAAAAGUGGAGGGGGCGG [C14A C20U] | 0.16
23 | CCGCCUAACACUUCCAAUGCCGGUCCCAAGCCCGGAUAAAAGUGGAGGCGGCGG [G13U G49C] | 0.01
24 | CCGCCUAACACUUCCAAUGCCGGUCCCAAGCCCGGAUAAAAGUGGAGGUGGCGG [G13U G49U] | 0.01
25 | CCGCCUAACACUUCCAAUGCCGGUCCCAAGCCCGGAUAAAAGUGGAGGAGGCGG [G13U G49A] | 0.01

Row | Variant | self-cleavage
26 | CCGCCUAACACUUCCAAUGCCGGUCCCAAGCCCGGAUAAAAGUGGAGUGGGCGG [G13U G48U] | 0.01
27 | CCGCCUAACACUUCCAAUGCCGGUCCCAAGCCCGGAUAAAAGUGGAGCGGGCGG [G13U G48C] | 0.01
28 | CCGCCUAACACUUCCAAUGCCGGUCCCAAGCCCGGAUAAAAGUGGAGAGGGCGG [G13U G48A] | 0.01
29 | CCGCCUAACACUGACAAUGCCGAUCCCAAGCCCGGAUAAAAGUGGAGGGGGCGG [C14A G23A] | 0.05
30 | CCGCCUAACACUGACAAUGCCGCUCCCAAGCCCGGAUAAAAGUGGAGGGGGCGG [C14A G23C] | 0.02
31 | CCGCCUAACACUGACAAUGCCGUUCCCAAGCCCGGAUAAAAGUGGAGGGGGCGG [C14A G23U] | 0.02
32 | CCGCCUAACACUUCCAAUGCCGGUCCCAAGCCCGGAUAAAAGUGGAGGGGGCCG [G13U G53C] | 0.01
33 | CCGCCUAACACUUCCAAUGCCGGUCCCAAGCCCGGAUAAAAGUGGAGGGGGCAG [G13U G53A] | 0.03
34 | CCGCCUAACACUUCCAAUGCCGGUCCCAAGCCCGGAUAAAAGUGGAGGGGGCUG [G13U G53U] | 0.02
35 | CCGCCUAACACUGACAAUGCCGGUCCGAAGCCCGGAUAAAAGUGGAGGGGGCGG [C14A C27G] | 0.03
36 | CCGCCUAACACUGACAAUGCCGGUCCAAAGCCCGGAUAAAAGUGGAGGGGGCGG [C14A C27A] | 0.07
37 | CCGCCUAACACUGACAAUGCCGGUCCUAAGCCCGGAUAAAAGUGGAGGGGGCGG [C14A C27U] | 0.04
38 | CCGCCUAACACUGACAAUGCCGGUCCCAAGCCCGGAUAAAAAUGGAGGGGGCGG [C14A G42A] | 0.05
39 | CCGCCUAACACUGACAAUGCCGGUCCCAAGCCCGGAUAAAAUUGGAGGGGGCGG [C14A G42U] | 0.03
40 | CCGCCUAACACUGACAAUGCCGGUCCCAAGCCCGGAUAAAACUGGAGGGGGCGG [C14A G42C] | 0.05
41 | CCGCCUAACACUUCCAAUGCCGGUCCCAAGCCCGGAUAAAAGUGGAGGGUGCGG [G13U G50U] | 0.03
42 | CCGCCUAACACUUCCAAUGCCGGUCCCAAGCCCGGAUAAAAGUGGAGGGCGCGG [G13U G50C] | 0.02
43 | CCGCCUAACACUUCCAAUGCCGGUCCCAAGCCCGGAUAAAAGUGGAGGGAGCGG [G13U G50A] | 0.03
44 | CCGCCUAAAACUGACAAUGCCGGUCCCAAGCCCGGAUAAAAGUGGAGGGGGCGG [C14A C9A] | 0.03
45 | CCGCCUAAGACUGACAAUGCCGGUCCCAAGCCCGGAUAAAAGUGGAGGGGGCGG [C14A C9G] | 0.06
46 | CCGCCUAAUACUGACAAUGCCGGUCCCAAGCCCGGAUAAAAGUGGAGGGGGCGG [C14A C9U] | 0.06
47 | CCGCCUAACACUGACAAUGCGGGUCCCAAGCCCGGAUAAAAGUGGAGGGGGCGG [C14A C21G] | 0.03
48 | CCGCCUAACACUGACAAUGCUGGUCCCAAGCCCGGAUAAAAGUGGAGGGGGCGG [C14A C21U] | 0.09
49 | CCGCCUAACACUGACAAUGCAGGUCCCAAGCCCGGAUAAAAGUGGAGGGGGCGG [C14A C21A] | 0.08
